From ChEMBL document CHEMBL3272207, “Structure-activity relationship in cinnamamides. 2. Synthesis and pharmacological evaluation of some (E)- and (Z)-N-alkyl-alpha, beta-dimethylcinnamamides substituted on the phenyl group” (J Med Chem, 1977)
Active and inactive are the calls of the source. The calls are words filed in the database; no cut-off is given here.

Columns and labels:
Mus musculus [1] = experiment: Anticonvulsant activity in albino Icem-CET (SPF Caw) mouse assessed as inhibition of pentylenetetrazole-induced maximal extensor seizures at 100 mg/kg, po administered 30 mins prior challenge; assay type: functional, organism-based; parameters: dose 100 mg/kg
Method in brief: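 Single-dose screen at 100 mg/kg by gavage in 0.5% Methocel in fasted male Icem-CET (SPF Caw) mice, 17-22 g. Dosing was 30 min before pentylenetetrazole 130 mg/kg ip, and prevention of maximal extensor seizures was scored.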

[2] = Behavioral toxicity in po dosed albino Icem-CET (SPF Caw) mouse measured up to 7 days by Irwin's test; assay type: organism-based; conditions: in vivo
Mus musculus [3] = experiment: Behavioral toxicity in po dosed albino Icem-CET (SPF Caw) mouse assessed as reduction in locomotor activity by Irwin's test; assay type: organism-based; conditions: in vivo
Mus musculus [4] = experiment: Behavioral toxicity in po dosed albino Icem-CET (SPF Caw) mouse assessed as positional passivity by Irwin's test; assay type: organism-based; conditions: in vivo
Mus musculus [5] = experiment: Behavioral toxicity in po dosed albino Icem-CET (SPF Caw) mouse assessed as tremors by Irwin's test; assay type: organism-based; conditions: in vivo
Mus musculus [6] = experiment: Toxicity in po dosed albino Icem-CET (SPF Caw) mouse assessed as impairment of pinna by Irwin's test; assay type: organism-based; conditions: in vivo
Mus musculus [7] = experiment: Anticonvulsant activity in po dosed albino Icem-CET (SPF Caw) mouse assessed as inhibition of pentylenetetrazole-induced maximal extensor seizures compound administered 30 mins prior challenge; assay type: functional
Method in brief: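 Pentylenetetrazole antagonism in male Icem-CET (SPF Caw) mice, 17-22 g, fasted 9 h. Compound in 0.5% Methocel was given by gavage (0.2 ml/10 g) at 4-5 doses, 20 mice per dose, 30 min before pentylenetetrazole 130 mg/kg ip. Prevention of maximal extensor seizures was scored. ED50 was calculated by probit analysis, with fiducial limits at p = 0.05.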

Mus musculus [8] = experiment: Toxicity in po dosed albino Icem-CET (SPF Caw) mouse assessed as impairment of corneal reflexes by Irwin's test; assay type: organism-based, Cornea; conditions: in vivo
Mus musculus [9] = experiment: Behavioral toxicity in albino Icem-CET (SPF Caw) mouse assessed as positional passivity at 25 to 800 mg/kg, po by Irwin's test; assay type: organism-based; parameters: dose 25-800 mg/kg, route oral; conditions: in vivo
Mus musculus [10] = experiment: Behavioral toxicity in albino Icem-CET (SPF Caw) mouse assessed as clonic type convulsion at 25 to 800 mg/kg, po by Irwin's test; assay type: organism-based; parameters: dose 25-800 mg/kg, route oral; conditions: in vivo
Mus musculus [11] = experiment: Toxicity in po dosed albino Icem-CET (SPF Caw) mouse assessed as clonic type convulsion by Irwin's test; assay type: organism-based; conditions: in vivo
Method in brief: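 Irwin test in fasted (9 h) male Icem-CET (SPF Caw) mice, 17-22 g. Oral gavage of a 0.5% Methocel suspension at screening doses of 25-800 mg/kg. Clonic-type convulsions were scored as the minimum effective dose.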

Mus musculus [12] = experiment: Behavioral toxicity in albino Icem-CET (SPF Caw) mouse assessed as tremors at 25 to 800 mg/kg, po by Irwin's test; assay type: organism-based; parameters: dose 25-800 mg/kg, route oral; conditions: in vivo

## COc1ccc(/C(C)=C(\C)C(=O)NC2CC2)cc1
Mus musculus [1]
  Activity: inactive
[2]
  LD50 at 168 h: > 800 mg/kg
Mus musculus [3]
  ED50: 250 mg/kg
Mus musculus [4]
  ED50: 300 mg/kg
Mus musculus [5]
  ED50: 250 mg/kg

## C=CCNC(=O)/C(C)=C(\C)c1ccc(F)cc1
Mus musculus [6]
  Activity: Toxic
Mus musculus [7]
  ED50: 40.2 mg/kg
[2]
  LD50 at 168 h: 400 mg/kg
Mus musculus [3]
  ED50: 70 mg/kg
Mus musculus [4]
  ED50: 150 mg/kg
Mus musculus [8]
  Activity: Toxic
Mus musculus [5]
  ED50: 130 mg/kg

## C/C(C(=O)NC1CC1)=C(/C)c1ccc(Cl)cc1
[2]
  LD50 at 168 h: 300 mg/kg
Mus musculus [3]
  ED50: 350 mg/kg
Mus musculus [4]
  ED50: > 800 mg/kg
Mus musculus [5]
  ED50: 150 mg/kg

## C#CCNC(=O)/C(C)=C(\C)c1ccc(F)cc1
Mus musculus [6]
  Activity: Toxic
Mus musculus [7]
  ED50: 22.8 mg/kg
[2]
  LD50 at 168 h: 240 mg/kg
Mus musculus [3]
  ED50: 100 mg/kg
Mus musculus [4]
  ED50: 200 mg/kg
Mus musculus [8]
  Activity: Toxic
Mus musculus [5]
  ED50: 100 mg/kg

## C#CCNC(=O)/C(C)=C(\C)c1ccc(C)cc1
Mus musculus [7]
  ED50: 86.4 mg/kg
[2]
  LD50 at 168 h: > 800 mg/kg
Mus musculus [3]
  ED50: 120 mg/kg
Mus musculus [4]
  ED50: 200 mg/kg
Mus musculus [5]
  ED50: 150 mg/kg

## C/C(C(=O)NC1CC1)=C(\C)c1ccc(Cl)cc1
[2]
  LD50 at 168 h: 450 mg/kg
Mus musculus [3]
  ED50: 170 mg/kg
Mus musculus [9]
  Activity: Non-toxic
Mus musculus [10]
  Activity: Non-toxic
Mus musculus [5]
  ED50: 600 mg/kg

## C=CCNC(=O)/C(C)=C(\C)c1ccc(OC)cc1
Mus musculus [1]
  Activity: inactive
[2]
  LD50 at 168 h: > 800 mg/kg
Mus musculus [3]
  ED50: 200 mg/kg
Mus musculus [4]
  ED50: 300 mg/kg
Mus musculus [5]
  ED50: 300 mg/kg

## C/C(C(=O)NC1CC1)=C(/C)c1ccc(C)cc1
Mus musculus [1]
  Activity: inactive
[2]
  LD50 at 168 h: > 800 mg/kg
Mus musculus [3]
  ED50: 110 mg/kg
Mus musculus [4]
  ED50: 300 mg/kg
Mus musculus [5]
  ED50: 150 mg/kg

## C=CCNC(=O)/C(C)=C(/C)c1ccc(Cl)cc1
Mus musculus [1]
  Activity: inactive
[2]
  LD50 at 168 h: 600 mg/kg
Mus musculus [3]
  ED50: 180 mg/kg
Mus musculus [11]
  MED: 400 mg/kg
Mus musculus [4]
  ED50: 280 mg/kg
Mus musculus [5]
  ED50: 400 mg/kg

## C=CCNC(=O)/C(C)=C(\C)c1cc(OC)c(OC)c(OC)c1
Mus musculus [1]
  Activity: inactive
[2]
  LD50 at 168 h: 600 mg/kg
Mus musculus [3]
  ED50: 110 mg/kg
Mus musculus [4]
  ED50: 280 mg/kg
Mus musculus [5]
  ED50: 190 mg/kg

## C=CCNC(=O)/C(C)=C(\C)c1ccc(Br)cc1
Mus musculus [7]
  ED50: 33.7 mg/kg
[2]
  LD50 at 168 h: 600 mg/kg
Mus musculus [3]
  ED50: 120 mg/kg
Mus musculus [4]
  ED50: 500 mg/kg
Mus musculus [5]
  ED50: 500 mg/kg

## C=CCNC(=O)/C(C)=C(/C)c1ccccc1
Mus musculus [1]
  Activity: inactive
[2]
  LD50 at 168 h: 600 mg/kg
Mus musculus [3]
  ED50: 550 mg/kg
Mus musculus [11]
  MED: 400 mg/kg
Mus musculus [9]
  Activity: Non-toxic
Mus musculus [5]
  ED50: 400 mg/kg

## C/C(C(=O)NC1CC1)=C(\C)c1ccc(C)cc1
Mus musculus [1]
  Activity: inactive
[2]
  LD50 at 168 h: > 800 mg/kg
Mus musculus [3]
  ED50: 280 mg/kg
Mus musculus [4]
  ED50: 500 mg/kg
Mus musculus [10]
  Activity: Non-toxic
Mus musculus [12]
  Activity: Non-toxic

## C#CCNC(=O)/C(C)=C(\C)c1ccc(OC)cc1
Mus musculus [7]
  ED50: 112 mg/kg
[2]
  LD50 at 168 h: > 800 mg/kg
Mus musculus [3]
  ED50: 150 mg/kg
Mus musculus [4]
  ED50: 400 mg/kg
Mus musculus [5]
  ED50: 150 mg/kg

## C=CCNC(=O)/C(C)=C(\C)c1ccccc1
[2]
  LD50 at 168 h: 550 mg/kg
Mus musculus [3]
  ED50: 130 mg/kg
Mus musculus [4]
  ED50: 300 mg/kg
Mus musculus [5]
  ED50: 250 mg/kg

## C#CCNC(=O)/C(C)=C(\C)c1ccccc1
Mus musculus [7]
  ED50: 45.3 mg/kg
[2]
  LD50 at 168 h: 300 mg/kg
Mus musculus [3]
  ED50: 150 mg/kg
Mus musculus [4]
  ED50: 400 mg/kg
Mus musculus [5]
  ED50: 150 mg/kg

## C/C(C(=O)NC1CC1)=C(/C)c1ccccc1
[2]
  LD50 at 168 h: 500 mg/kg
Mus musculus [3]
  ED50: 100 mg/kg
Mus musculus [4]
  ED50: 250 mg/kg
Mus musculus [5]
  ED50: 150 mg/kg

## C/C(C(=O)NC1CC1)=C(\C)c1ccc(Br)cc1
[2]
  LD50 at 168 h: 600 mg/kg
Mus musculus [3]
  ED50: 300 mg/kg
Mus musculus [4]
  ED50: 450 mg/kg
Mus musculus [10]
  Activity: Non-toxic
Mus musculus [12]
  Activity: Non-toxic

## C=CCNC(=O)/C(C)=C(/C)c1ccc(F)cc1
Mus musculus [1]
  Activity: inactive
Mus musculus [6]
  Activity: Toxic
[2]
  LD50 at 168 h: 400 mg/kg
Mus musculus [3]
  ED50: 270 mg/kg
Mus musculus [11]
  MED: 800 mg/kg
Mus musculus [4]
  ED50: 300 mg/kg
Mus musculus [8]
  Activity: Toxic
Mus musculus [5]
  ED50: 250 mg/kg

## C=CCNC(=O)/C(C)=C(/C)c1ccc(OC)cc1
Mus musculus [1]
  Activity: inactive
[2]
  LD50 at 168 h: 400 mg/kg
Mus musculus [3]
  ED50: 280 mg/kg
Mus musculus [11]
  MED: 400 mg/kg
Mus musculus [9]
  Activity: Non-toxic
Mus musculus [5]
  ED50: 400 mg/kg

## C#CCNC(=O)/C(C)=C(\C)c1cc(OC)c(OC)c(OC)c1
Mus musculus [7]
  ED50: 53.1 mg/kg
[2]
  LD50 at 168 h: 500 mg/kg
Mus musculus [3]
  ED50: 160 mg/kg
Mus musculus [4]
  ED50: 300 mg/kg
Mus musculus [5]
  ED50: 150 mg/kg

## C=CCNC(=O)/C(C)=C(\C)c1ccc(C)cc1
Mus musculus [7]
  ED50: 78 mg/kg
[2]
  LD50 at 168 h: 600 mg/kg
Mus musculus [3]
  ED50: 100 mg/kg
Mus musculus [4]
  ED50: 170 mg/kg
Mus musculus [5]
  ED50: 150 mg/kg

## C=CCNC(=O)/C(C)=C(\C)c1ccc(Cl)cc1
[2]
  LD50 at 168 h: 300 mg/kg
Mus musculus [3]
  ED50: 70 mg/kg
Mus musculus [4]
  ED50: 90 mg/kg
Mus musculus [5]
  ED50: 70 mg/kg

## C/C(C(=O)NC1CC1)=C(/C)c1ccc(F)cc1
Mus musculus [6]
  Activity: Toxic
Mus musculus [7]
  ED50: 25 mg/kg
[2]
  LD50 at 168 h: 300 mg/kg
Mus musculus [3]
  ED50: 110 mg/kg
Mus musculus [4]
  ED50: 200 mg/kg
Mus musculus [8]
  Activity: Toxic
Mus musculus [5]
  ED50: 70 mg/kg

## COc1ccc(/C(C)=C(/C)C(=O)NC2CC2)cc1
Mus musculus [1]
  Activity: inactive
[2]
  LD50 at 168 h: 450 mg/kg
Mus musculus [3]
  ED50: 300 mg/kg
Mus musculus [11]
  MED: 400 mg/kg
Mus musculus [9]
  Activity: Non-toxic
Mus musculus [5]
  ED50: 300 mg/kg

## COc1cc(/C(C)=C(\C)C(=O)NC2CC2)cc(OC)c1OC
Mus musculus [1]
  Activity: inactive
[2]
  LD50 at 168 h: > 800 mg/kg
Mus musculus [3]
  ED50: 320 mg/kg
Mus musculus [4]
  ED50: > 800 mg/kg
Mus musculus [5]
  ED50: > 800 mg/kg

## C/C(C(=O)NC1CC1)=C(\C)c1ccccc1
Mus musculus [1]
  Activity: inactive
[2]
  LD50 at 168 h: 600 mg/kg
Mus musculus [3]
  ED50: 400 mg/kg
Mus musculus [11]
  MED: 400 mg/kg
Mus musculus [9]
  Activity: Non-toxic
Mus musculus [5]
  ED50: 300 mg/kg

## C#CCNC(=O)/C(C)=C(\C)c1ccc(Br)cc1
Mus musculus [7]
  ED50: 18.4 mg/kg
[2]
  LD50 at 168 h: 300 mg/kg
Mus musculus [3]
  ED50: 180 mg/kg
Mus musculus [4]
  ED50: 500 mg/kg
Mus musculus [5]
  ED50: 150 mg/kg

## C=CCNC(=O)/C(C)=C(/C)c1ccc(C)cc1
Mus musculus [1]
  Activity: inactive
[2]
  LD50 at 168 h: > 800 mg/kg
Mus musculus [3]
  ED50: 280 mg/kg
Mus musculus [11]
  MED: 400 mg/kg
Mus musculus [9]
  Activity: Non-toxic
Mus musculus [5]
  ED50: 400 mg/kg
